# From ChEMBL document CHEMBL3286368, “Delayed and Prolonged Histone Hyperacetylation with a Selective HDAC1/HDAC2 Inhibitor” (ACS Med Chem Lett, 2014)
# Tests used:
# [1] = Cmax in CD1 nu/nu mouse xenografted with human HCT116 cells at 100 mg/kg, po qd for 3 weeks; format: ADME, organism-based, HCT-116; parameters: dose 100 mg/kg, route oral; details: in vivo
# Outline: (§1)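 HCT116 cells (5 × 10^6 per mouse) injected subcutaneously into the right flank of CD1 nu/nu mice. Once tumors reached ~325 mm3, mice were randomized into groups of 12 and dosed orally for 21 days, once daily (qd) or biweekly (biw). Vehicle was 40% v/v PEG-400 plus 25% w/v HPβCD at 20 μL/g.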
# [2] = Cmax in CD1 nu/nu mouse xenografted with human HCT116 cells at 350 mg/kg, po administered biweekly for 3 weeks; format: ADME, organism-based, HCT-116; parameters: dose 350 mg/kg, route oral; details: in vivo; outline: as §1
# [3] = Cmax in CD1 nu/nu mouse xenografted with human HCT116 cells at 525 mg/kg, po administered biweekly for 3 weeks; format: ADME, organism-based, HCT-116; parameters: dose 525 mg/kg, route oral; details: in vivo; outline: as §1
# [4] = AUC (0 to 24 hrs) in CD1 nu/nu mouse xenografted with human HCT116 cells at 150 mg/kg, po qd for 3 weeks; format: ADME, organism-based, HCT-116; parameters: time < 24 hr, dose 150 mg/kg, route oral; details: in vivo
# Outline: (§2)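 HCT116 cells (5 × 10^6/mouse) injected sc into right flank of CD1 nu/nu mice; at ~325 mm3 tumors, randomized into groups of 12. Oral dosing 21 days, once daily or biweekly, in 40% v/v PEG-400 and 25% w/v HPβCD at 20 μL/g. […] Tumor size by caliper.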
# [5] = AUC (0 to 24 hrs) in CD1 nu/nu mouse xenografted with human HCT116 cells at 200 mg/kg, po qd for 3 weeks; format: ADME, organism-based, HCT-116; parameters: time < 24 hr, dose 200 mg/kg, route oral; details: in vivo; outline: as §2
# [6] = AUC (0 to 24 hrs) in CD1 nu/nu mouse xenografted with human HCT116 cells at 525 mg/kg, po administered biweekly for 3 weeks; format: ADME, organism-based, HCT-116; parameters: time < 24 hr, dose 525 mg/kg, route oral; details: in vivo; outline: as §2
# [7] = AUC (0 to 24 hrs) in CD1 nu/nu mouse xenografted with human HCT116 cells at 875 mg/kg, po administered biweekly for 3 weeks; format: ADME, organism-based, HCT-116; parameters: time < 24 hr, dose 875 mg/kg, route oral; details: in vivo; outline: as §2
# [8] = test system: Mus musculus; assay: Unbound Cmax in 3 week po dosed CD1 nu/nu mouse xenografted with human HCT116 cells; format: ADME, organism-based, HCT-116; details: in vivo, 504 h
# [9] = Plasma clearance in CD-1 mouse at 5 mg/kg, iv; format: ADME, organism-based; parameters: dose 5 mg/kg, route intravenous
# Outline: (§3)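 Intravenous dosing at 5 (mouse), 2 (rat), 0.5 (dog) and 0.5 (monkey) mg/kg. Plasma clearance, steady-state volume of distribution and half-life derived from the plasma profile.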
# [10] = Volume of distribution at steady state in CD-1 mouse at 5 mg/kg, iv; format: ADME, organism-based; parameters: dose 5 mg/kg, route intravenous; details: in vivo, read-out: Vdss; outline: as §3
# [11] = Plasma protein binding in CD-1 mouse at 2 uM; format: ADME, cell-free; details: read-out: PPB (converted)
# Outline: (§4)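 Plasma protein binding measured in mouse, rat, dog and monkey plasma at 2 μM compound.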
# [12] = Half life in Sprague-Dawley rat at 2 mg/kg, iv; format: ADME, organism-based; parameters: dose 2 mg/kg, route intravenous; details: in vivo; outline: as §3
# [13] = Oral bioavailability in Sprague-Dawley rat at 4 mg/kg; format: ADME, organism-based; details: in vivo
# [14] = Plasma protein binding in Sprague-Dawley rat at 2 uM; format: ADME, cell-free; details: read-out: PPB (converted); outline: as §4
# [15] = Plasma clearance in beagle dog at 0.5 mg/kg, iv; format: ADME, organism-based, Canis lupus familiaris; parameters: dose 0.5 mg/kg, route intravenous; outline: as §3
# [16] = test system: Canis familiaris; assay: Dose normalized AUC in beagle dog at 1 mg/kg, po; format: ADME, organism-based, Canis lupus familiaris; parameters: dose 1 mg/kg, route oral; details: in vivo
# [17] = Plasma clearance in rhesus monkey at 0.5 mg/kg, iv; format: ADME, organism-based, Macaca mulatta; parameters: dose 0.5 mg/kg, route intravenous; outline: as §3
# [18] = test system: Rhesus monkey; assay: Dose normalized AUC in rhesus monkey at 1 mg/kg, po; format: ADME, organism-based, Macaca mulatta; parameters: dose 1 mg/kg, route oral; details: in vivo
# Outline: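 Oral exposure, dose-normalized (μM·h·kg/mg), from a PK study also run with iv dosing (rat 2 mg/kg iv, 4 mg/kg po; monkey 0.5 mg/kg iv, 1 mg/kg po). Plasma clearance, Vdss, half-life and oral bioavailability also derived.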
# [19] = Oral bioavailability in rhesus monkey at 1 mg/kg; format: ADME, organism-based, Macaca mulatta; details: in vivo
# [20] = Plasma protein binding in rhesus monkey at 2 uM; format: ADME, cell-free, Macaca mulatta; details: read-out: PPB (converted); outline: as §4
# [21] = Drug metabolism in dog hepatocytes assessed as hydrolysis of oxazolidinone group; format: ADME, cell-based, Canis lupus familiaris, Hepatocyte
# [22] = Drug metabolism in human hepatocytes assessed as glucuronide conjugate level; format: ADME, cell-based, Hepatocyte
# [23] = Drug metabolism in human hepatocytes assessed as carboxylic acid level; format: ADME, cell-based, Hepatocyte
# [24] = Drug metabolism in human hepatocytes assessed as glucose conjugate level; format: ADME, cell-based, Hepatocyte
# [25] = Drug metabolism in liver microsomes (unknown origin) assessed as CYP-mediated oxidation; format: ADME
# [26] = test system: Mus musculus; assay: Inhibition of HDAC in CD1 nu/nu mouse tumor xenografted with human HCT116 cells assessed as plasma drug level causing increase in H2BK5 acetylation at 67 mg/kg, po tid after 4 hrs by ELISA; format: functional, HCT-116
# [27] = test system: Mus musculus; assay: Inhibition of HDAC in CD1 nu/nu mouse tumor xenografted with human HCT116 cells assessed as plasma drug level causing increase in H2BK5 acetylation at 67 mg/kg, po tid after 24 hrs by ELISA; format: functional, HCT-116
# [28] = test system: Mus musculus; assay: Inhibition of HDAC in CD1 nu/nu mouse tumor xenografted with human HCT116 cells assessed as plasma drug level causing increase in H2BK5 acetylation at 100 mg/kg, po bid after 24 hrs by ELISA; format: functional, HCT-116
# [29] = test system: Mus musculus; assay: Inhibition of HDAC in CD1 nu/nu mouse tumor xenografted with human HCT116 cells assessed as plasma drug level causing increase in H2BK5 acetylation at 200 mg/kg, po qd after 4 hrs by ELISA; format: functional, HCT-116
# [30] = test system: Mus musculus; assay: Inhibition of HDAC in CD1 nu/nu mouse tumor xenografted with human HCT116 cells assessed as plasma drug level causing increase in H2BK5 acetylation at 200 mg/kg, po qd after 8 hrs by ELISA; format: functional, HCT-116
# [31] = test system: Mus musculus; assay: Inhibition of HDAC in CD1 nu/nu mouse tumor xenografted with human HCT116 cells assessed as plasma drug level causing increase in H2BK5 acetylation at 200 mg/kg, po qd after 24 hrs by ELISA; format: functional, HCT-116
# [32] = Volume of distribution at steady state in Sprague-Dawley rat at 2 mg/kg, iv; format: ADME, organism-based; parameters: dose 2 mg/kg, route intravenous; details: in vivo, read-out: Vdss; outline: as §3
# [33] = Plasma clearance in Sprague-Dawley rat at 2 mg/kg, iv; format: ADME, organism-based; parameters: dose 2 mg/kg, route intravenous; outline: as §3
# [34] = test system: Mus musculus; assay: Inhibition of HDAC in CD1 nu/nu mouse tumor xenografted with human HCT116 cells assessed as plasma drug level causing increase in H2BK5 acetylation at 67 mg/kg, po tid after 1 hr by ELISA; format: functional, HCT-116
# [35] = in vivo; details: CD1 nu/nu, mouse, po, 50 mg/kg
# [36] = in vivo; details: CD1 nu/nu, mouse, po, 100 mg/kg
# [37] = in vivo; details: CD1 nu/nu, mouse, po, 875 mg/kg
smiles,measurement,setting,value
Nc1ccc(-c2cccs2)cc1NC(=O)c1ccc(N2CCC3(CC2)CNC(=O)O3)nc1,Cmax,[1],6.9 µM
same,Cmax,[2],32.8 µM
same,Cmax,[3],56.8 µM
same,AUC at 24 h,[4],208 µM·h
same,AUC at 24 h,[5],371 µM·h
same,AUC at 24 h,[6],808 µM·h
same,AUC at 24 h,[7],1220 µM·h
same,fCmax,[8],240 nM
same,clearance,[9],27 mL/min/kg
same,Vd,[10],2.1 L/kg
same,fraction unbound at 2 µM,[11],0.015
same,half-life,[12],4.2 h
same,bioavailability,[13],28%
same,fraction unbound at 2 µM,[14],0.002
same,clearance,[15],22 mL/min/kg
same,AUC/dose,[16],0.3 µM·kg·h/mg
same,clearance,[17],27 mL/min/kg
same,AUC/dose,[18],1.8 µM·kg·h/mg
same,bioavailability,[19],100%
same,fraction unbound at 2 µM,[20],0.016
same,Drug metabolism,[21],metabolite_notdetected
same,Drug metabolism,[22],metabolite_notdetected
same,Drug metabolism,[23],metabolite_notdetected
same,Drug metabolism,[24],metabolite_notdetected
same,Drug metabolism,[25],metabolite_notdetected
same,INH,[26],13.8 µM
same,INH,[27],1.5 µM
same,INH,[28],0.4 µM
same,INH,[29],17.2 µM
same,INH,[30],9.5 µM
same,INH,[31],0.2 µM
same,Vd,[32],0.7 L/kg
same,clearance,[33],3.6 mL/min/kg
same,INH,[34],14.9 µM
same,concentration at 24 h,[35],0.9 µM
same,concentration at 24 h,[36],0.5 µM
same,concentration at 24 h,[37],19.3 µM
